Assay results published in ChEMBL document CHEMBL4842326, “Design, synthesis and biological evaluation of 3, 4-disubstituted-imidazolidine-2, 5-dione derivatives as HDAC6 selective inhibitors” (Eur J Med Chem, 2021).
The source made the active and inactive calls. No cut-off for these calls is given here.

What was measured:
Histone deacetylase 2 = Histone deacetylase 2 (Homo sapiens, UniProt Q92769)
KG-1 = assay: Antiproliferative activity against human KG-1 cells assessed as inhibition of cell proliferation after 48 hrs by MTT assay; assay type: functional, cell-based; details: KG-1, 48 h
Method in brief: (§1)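 Leukemia/myeloma lines grown in RPMI1640 with 10% FBS at 37 °C, 5% CO2; seeded at 3500–4000 cells/well, cultured overnight, then exposed to serial dilutions for 48 h.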

HEL = assay: Antiproliferative activity against human HEL cells assessed as inhibition of cell proliferation after 48 hrs by MTT assay; assay type: functional, cell-based
Method in brief: as §1

HL-60 [1] = assay: Antiproliferative activity against human HL-60 cells assessed as inhibition of cell proliferation after 48 hrs by MTT assay; assay type: functional, cell-based; details: HL-60, 48 h
Method in brief: as §1

NCI-H929 = assay: Antiproliferative activity against human NCI-H929 cells assessed as inhibition of cell proliferation after 48 hrs by MTT assay; assay type: functional, cell-based; details: NCI-H929, 48 h
Method in brief: as §1

[2] = molecular target: T1, Protein deacetylase HDAC6 (Homo sapiens) (UniProt Q9UBN7); assay: Inhibition of HDAC6 in human HL-60 cells assessed as increase in acetylation of alpha tubulin measured up to 24 hrs by Western blot analysis; assay type: cell-based; details: time hrs <=24
T1 sequence (whole entry): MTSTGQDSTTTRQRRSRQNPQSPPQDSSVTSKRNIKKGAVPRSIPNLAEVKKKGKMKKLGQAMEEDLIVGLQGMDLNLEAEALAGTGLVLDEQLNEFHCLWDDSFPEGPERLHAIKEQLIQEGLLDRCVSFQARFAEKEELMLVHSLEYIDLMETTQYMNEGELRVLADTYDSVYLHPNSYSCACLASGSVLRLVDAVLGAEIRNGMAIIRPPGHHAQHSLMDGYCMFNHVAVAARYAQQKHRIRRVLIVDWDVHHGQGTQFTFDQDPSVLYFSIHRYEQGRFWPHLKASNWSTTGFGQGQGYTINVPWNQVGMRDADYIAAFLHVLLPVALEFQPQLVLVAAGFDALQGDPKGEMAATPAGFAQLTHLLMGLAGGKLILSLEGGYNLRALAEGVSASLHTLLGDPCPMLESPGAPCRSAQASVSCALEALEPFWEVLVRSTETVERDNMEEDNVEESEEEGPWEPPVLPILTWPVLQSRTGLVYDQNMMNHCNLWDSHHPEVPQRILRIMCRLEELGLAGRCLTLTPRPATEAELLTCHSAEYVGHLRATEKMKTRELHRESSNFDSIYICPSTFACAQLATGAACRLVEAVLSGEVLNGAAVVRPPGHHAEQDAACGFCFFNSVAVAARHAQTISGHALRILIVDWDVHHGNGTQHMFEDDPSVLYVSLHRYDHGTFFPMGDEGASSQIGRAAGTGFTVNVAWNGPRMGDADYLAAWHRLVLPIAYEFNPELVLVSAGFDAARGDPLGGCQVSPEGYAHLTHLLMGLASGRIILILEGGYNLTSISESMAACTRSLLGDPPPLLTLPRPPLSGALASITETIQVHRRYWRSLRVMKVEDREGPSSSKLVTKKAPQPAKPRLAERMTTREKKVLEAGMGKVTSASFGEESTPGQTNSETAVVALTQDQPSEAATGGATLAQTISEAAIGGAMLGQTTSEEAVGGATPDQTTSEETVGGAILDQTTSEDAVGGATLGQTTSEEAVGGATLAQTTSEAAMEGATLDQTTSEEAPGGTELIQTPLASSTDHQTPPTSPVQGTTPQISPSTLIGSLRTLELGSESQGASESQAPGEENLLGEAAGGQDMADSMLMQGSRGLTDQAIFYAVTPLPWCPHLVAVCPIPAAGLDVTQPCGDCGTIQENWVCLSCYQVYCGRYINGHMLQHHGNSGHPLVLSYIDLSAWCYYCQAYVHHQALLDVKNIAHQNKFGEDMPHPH
Method in brief: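 HL-60 cells treated 12 h or 24 h, pelleted, lysed in RIPA with 1 mM PMSF on ice 30 min, cleared at 4 °C; lysates run on 12.5% SDS-PAGE, blotted to PVDF, blocked in 5% milk 1 h, probed overnight at 4 °C for acetyl-α-tubulin, acetyl-H3 and GAPDH, secondary 1 h, ECL detection.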

HL-60 [3] = assay: Induction of apoptosis in human HL-60 cells at 3 uM measured after 48 hrs by TUNEL staining based fluorescence microscopy; assay type: functional, cell-based
Method in brief: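 HL-60 cells (1 × 10^6/well) given 3 µM compound or vehicle (0.2% DMSO) for 48 h; washed in cold PBS, fixed in paraformaldehyde 30 min, permeabilised with 0.5% Triton X-100 for 5 min, labelled 60 min with FITC-12-dUTP plus terminal deoxynucleotidyl transferase, washed twice, green fluorescence imaged by microscopy.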

HUVEC = assay: Cytotoxicity against human HUVEC cells assessed as decrease in cell viability after 48 hrs by MTT assay; assay type: cell-based
Method in brief: (§2)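 Normal cells: HUVECs in RPMI1640 with 10% FBS plus 0.1% heparin, GEC-1 in RPMI1640 with 10% FBS. Seeded 8 h, then treated with serial dilutions for 48 h; 0.5% MTT for 4 h, supernatant removed, DMSO added, absorbance read at 570 nm.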

[4] = Cytotoxicity against human GEC1 cells assessed as decrease in cell viability after 48 hrs by MTT assay; assay type: cell-based; details: GEC1, 48 h
Method in brief: as §2

[5] = molecular target: T1, Protein deacetylase HDAC6 (Homo sapiens); assay: Potency index, ratio of tubastatin-A IC50 to test compound IC50 for HDAC6 (unknown origin) using Ac-LeuGlyLy-s(Ac)-AMC as substrate preincubated for 10 mins followed by substrate addition and further incubated for 2 hrs by fluorescence microtiter plate reader assay
Homo sapiens [6] = species on record: Homo sapiens; assay: Selectivity ratio of IC50 for HDAC1 (unknown origin) to IC50 for HDAC6 (unknown origin)
Homo sapiens [7] = species on record: Homo sapiens; assay: Selectivity ratio of IC50 for HDAC8 (unknown origin) to IC50 for HDAC6 (unknown origin)

Sequence of Histone deacetylase 2 (Q92769 whole entry): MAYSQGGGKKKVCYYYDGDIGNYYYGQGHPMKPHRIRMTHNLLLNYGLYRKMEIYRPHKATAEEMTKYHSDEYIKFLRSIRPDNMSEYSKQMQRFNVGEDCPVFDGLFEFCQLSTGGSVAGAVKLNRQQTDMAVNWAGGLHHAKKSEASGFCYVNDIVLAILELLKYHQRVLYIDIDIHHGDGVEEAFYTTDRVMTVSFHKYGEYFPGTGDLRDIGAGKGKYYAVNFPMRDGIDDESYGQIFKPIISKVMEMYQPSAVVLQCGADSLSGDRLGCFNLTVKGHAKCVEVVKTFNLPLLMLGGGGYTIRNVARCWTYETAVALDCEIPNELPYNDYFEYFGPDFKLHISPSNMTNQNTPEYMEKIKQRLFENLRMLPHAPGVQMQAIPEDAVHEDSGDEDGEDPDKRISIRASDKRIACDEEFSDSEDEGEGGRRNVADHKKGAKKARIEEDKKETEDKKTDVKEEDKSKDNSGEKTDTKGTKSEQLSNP

IC50 (Histone deacetylase 2): 12.3 µM
IC50 (HL-60 [1]): 3.23 µM
IC50 (NCI-H929): 7.61 µM
inhibition [2]: Dose-Dependent Effect
Ratio IC50 [5]: 12
Ratio IC50 (Homo sapiens [6]): 5540
Ratio IC50 (Homo sapiens [7]): 1640
SMILES: O=C(NO)c1ccc(CN2C(=O)C(Cc3ccccc3)N(Cc3cccnc3)C2=O)cc1 (racemic)
IC50 (KG-1): 7.04 µM
IC50 (HEL): 4.58 µM
Activity (HL-60 [3]): Active
IC50 (HUVEC): 83.1 µM
IC50 [4]: 68.2 µM
